# Measurements as given in PMC3969656 (Pharmacognosy Magazine, 2014).
# How the values were obtained:
# [1] = Stability of analytes in rat plasma QC samples and postpreparative stability; assay type: in vitro ADME; details: for Stability in rat plasma, recovered percentage: QC samples (0.1, 0.5, and 5.0 μg/mL); for Postpreparative stability: prepared samples, 24 h storage at 4°C
# How it was run: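 Drug-free rat plasma was spiked to give QC samples at 0.1, 0.5 and 5.0 μg/mL. Samples were stored at room temperature or -20°C. For postpreparative stability, extracted samples were held at 4°C. Samples were extracted with acetonitrile plus isoliquiritin IS and quantified by C18 water/acetonitrile gradient HPLC-UV at 330 nm. Results are given as percent recovered.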
# [2] = ref Park et al., 21, cited from earlier work
# [3] = 12 h storage at room temperature
SMILES,"Stability in rat plasma, recovered percentage ([1]; 4-weeks storage at -20°C) [%]","Stability in rat plasma, recovered percentage [1, 3] [%]",Postpreparative stability [1] [%],Plasma level after intravenous administration ([2]; intravenous administration of decursin),Hepatic first-pass metabolism [2]
"CC1(C)Oc2cc3oc(=O)ccc3cc2C[C@@H]1O [Decursinol, decursinol]",100.9 ± 5.9,89.9 ± 10.6,97.8 ± 5.4,–,–
"CC(C)(O[C@@H]1O[C@H](CO)[C@@H](O)[C@H](O)[C@H]1O)[C@H]1Cc2cc3ccc(=O)oc3cc2O1 [Nodakenin, nodakenin]",99.0 ± 4.4,97.8 ± 7.1,100.5 ± 6.1,–,–
CC(C)=CC(=O)O[C@H]1Cc2cc3ccc(=O)oc3cc2OC1(C)C [decursin],–,–,–,rapidly decreased,extensive hepatic first-pass metabolism
